One experiment has as its target Melanocortin receptor 3 (Mus musculus, UniProt P33033). Nature of the experiment: Agonist activity at mouse MC3 receptor expressed in HEK293 cells after 6 hrs by cAMP-based beta-galactosidase reporter gene assay. The gist of the method:
(§1)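 HEK-293 cells stably expressing the mouse receptor, kept in DMEM with 10% fetal calf serum, transfected with CRE/β-galactosidase reporter. Efficacy is relative to NDP-MSH on the same plate. EC50 is the mean of duplicate wells from three or more independent experiments, fitted by nonlinear least squares.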
Background: Reporter assays use an easily measured gene product as a stand-in for the process of interest.

Experiment [1] concerns the target Melanocyte-stimulating hormone receptor (Mus musculus, UniProt Q01727). Nature of the experiment: Agonist activity at mouse MC1 receptor expressed in HEK293 cells after 6 hrs by cAMP-based beta-galactosidase reporter gene assay. The gist of the method: as §1
For the next experiment, the target named is Melanocortin receptor 4 (Mus musculus, UniProt P56450). Nature of the experiment: Agonist activity at mouse MC4 receptor expressed in HEK293 cells after 6 hrs by cAMP-based beta-galactosidase reporter gene assay. In outline:
as §1

The next experiment deals with Melanocortin receptor 5 (Mus musculus, UniProt P41149). Nature of the experiment: Agonist activity at mouse MC5 receptor expressed in HEK293 cells after 6 hrs by cAMP-based beta-galactosidase reporter gene assay. The gist of the method: as §1
Chain of Melanocortin receptor 5 (P41149 whole entry): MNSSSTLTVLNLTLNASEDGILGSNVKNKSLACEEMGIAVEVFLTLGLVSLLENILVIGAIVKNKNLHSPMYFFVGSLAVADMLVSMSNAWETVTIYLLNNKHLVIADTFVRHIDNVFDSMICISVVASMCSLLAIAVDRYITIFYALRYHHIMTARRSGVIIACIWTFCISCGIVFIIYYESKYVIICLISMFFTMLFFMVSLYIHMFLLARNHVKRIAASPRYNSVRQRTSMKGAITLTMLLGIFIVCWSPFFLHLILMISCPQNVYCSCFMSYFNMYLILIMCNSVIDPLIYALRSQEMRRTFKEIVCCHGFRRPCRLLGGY

Chain of Melanocortin receptor 3 (P33033 whole entry): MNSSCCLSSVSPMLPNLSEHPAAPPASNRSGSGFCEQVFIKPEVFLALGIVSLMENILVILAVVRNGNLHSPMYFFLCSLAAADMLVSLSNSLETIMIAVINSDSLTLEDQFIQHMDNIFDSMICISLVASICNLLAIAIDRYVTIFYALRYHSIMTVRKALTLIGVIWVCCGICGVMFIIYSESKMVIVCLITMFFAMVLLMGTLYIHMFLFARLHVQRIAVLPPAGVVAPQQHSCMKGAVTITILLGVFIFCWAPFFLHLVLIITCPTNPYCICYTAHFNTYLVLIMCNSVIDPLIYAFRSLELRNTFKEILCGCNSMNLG
Chain of Melanocyte-stimulating hormone receptor (Q01727 whole entry): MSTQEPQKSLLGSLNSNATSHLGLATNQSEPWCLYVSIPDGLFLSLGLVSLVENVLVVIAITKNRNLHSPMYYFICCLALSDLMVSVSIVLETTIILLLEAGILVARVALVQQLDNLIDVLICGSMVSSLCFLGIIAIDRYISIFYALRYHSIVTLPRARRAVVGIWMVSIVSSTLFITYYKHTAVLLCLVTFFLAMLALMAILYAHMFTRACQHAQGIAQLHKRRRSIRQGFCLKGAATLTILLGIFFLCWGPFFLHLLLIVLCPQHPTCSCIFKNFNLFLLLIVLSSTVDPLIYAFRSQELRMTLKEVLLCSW
Chain of Melanocortin receptor 4 (P56450 whole entry): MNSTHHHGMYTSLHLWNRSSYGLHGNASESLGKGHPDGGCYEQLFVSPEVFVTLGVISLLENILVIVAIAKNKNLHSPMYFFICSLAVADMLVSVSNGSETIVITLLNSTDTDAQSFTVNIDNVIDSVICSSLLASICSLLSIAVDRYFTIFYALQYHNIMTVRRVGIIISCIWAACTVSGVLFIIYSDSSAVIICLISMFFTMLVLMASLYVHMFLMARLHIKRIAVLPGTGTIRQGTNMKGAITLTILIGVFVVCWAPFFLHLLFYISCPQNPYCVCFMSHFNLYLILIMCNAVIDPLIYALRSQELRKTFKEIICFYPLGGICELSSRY

As usually defined, the EC50 is the concentration that produces a half-maximal response. Read a high EC50 as a less potent agent. As to `C[C@@H]1NC(=O)[C@H](CC(N)=O)NC(=O)[C@@H](Cc2c[nH]c3ccccc23)[C@]23CCCN2C(=O)[C@@H](CSCC3=O)NC(=O)[C@@H](Cc2ccccc2)NC(=O)[C@H](Cc2cnc[nH]2)NC(=O)[C@@H](NC(=O)[C@@H](N)Cc2ccc(O)cc2)CSSC[C@@H](C(=O)N[C@@H](Cc2ccc(O)cc2)C(N)=O)NC(=O)[C@H](Cc2ccccc2)NC1=O`, the concentration for a half-maximal effect (EC50) worked out at 7120 nM on Melanocortin receptor 3, 16 nM in experiment [1], 1270 nM at Melanocortin receptor 4 and 630 nM on Melanocortin receptor 5.

The record behind these values is BindingDB's records for doi:10.1021/jm301253y (University of Florida, 2013).
